The values that follow come from PubChem BioAssay.

Test [1] in a line: thallium flux activation in parental CHO cells, counter-screen for KCNQ1 potentiator project (AID 493006;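 active = duplicate-averaged activation above buffer control mean plus 5 SD of those controls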). Particulars: parental CHO-K1 cells, FluxOR thallium flux, at 10 µM; hits give high values. The essentials:
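Assay system: Untransfected host CHO-K1 cells with FluxOR thallium dye | Probe or stimulus: Potassium/thallium depolarization pulse | Schedule: Overnight 37 °C plating, 90 min RT dye, 20 min compound | Detection: Kinetic thallium-flux fluorescence | Read-out: Max-minus-min fluorescence over baseline, percent of buffer-to-R-L3 span | Benchmarks: Low control buffer, high control R-L3 activator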
In general terms: The purpose of a counterscreen is to sort out artefacts and off-target activity.

The target of test [2] is Potassium voltage-gated channel subfamily KQT member 1 (Homo sapiens) (UniProt P51787). The test is described as follows: KCNQ1 potassium channel potentiators, confirmation, FluxOR thallium flux, CHO cells, duplicates (AID 493007;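 active = potentiation averaged over duplicate wells exceeding buffer-only control mean by more than 3 SD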;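 as to outcome: cells depolarized by a potassium plus thallium sulfate stimulus after compound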). As to conditions: KCNQ1 cell line, FluxOR thallium flux fluorescence, at 10 µM; hits give high values, % of reference activator effect, buffer zero. In short, it runs like this: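 Material: KCNQ1-expressing CHO cell line; Incubation: FluxOR dye loading 90 min, compound exposure 20 min, room temperature; Detection: FluxOR Tl+ flux fluorescence, 10 s baseline plus 110 s recording; Read-out: percent activation between buffer and R-L3 responses; Control set: buffer-only wells as 0% and R-L3 activator as 100%; Replication: duplicate wells per compound.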
Potassium voltage-gated channel subfamily KQT member 1 (Homo sapiens), sequence (P51787 whole entry, looked up): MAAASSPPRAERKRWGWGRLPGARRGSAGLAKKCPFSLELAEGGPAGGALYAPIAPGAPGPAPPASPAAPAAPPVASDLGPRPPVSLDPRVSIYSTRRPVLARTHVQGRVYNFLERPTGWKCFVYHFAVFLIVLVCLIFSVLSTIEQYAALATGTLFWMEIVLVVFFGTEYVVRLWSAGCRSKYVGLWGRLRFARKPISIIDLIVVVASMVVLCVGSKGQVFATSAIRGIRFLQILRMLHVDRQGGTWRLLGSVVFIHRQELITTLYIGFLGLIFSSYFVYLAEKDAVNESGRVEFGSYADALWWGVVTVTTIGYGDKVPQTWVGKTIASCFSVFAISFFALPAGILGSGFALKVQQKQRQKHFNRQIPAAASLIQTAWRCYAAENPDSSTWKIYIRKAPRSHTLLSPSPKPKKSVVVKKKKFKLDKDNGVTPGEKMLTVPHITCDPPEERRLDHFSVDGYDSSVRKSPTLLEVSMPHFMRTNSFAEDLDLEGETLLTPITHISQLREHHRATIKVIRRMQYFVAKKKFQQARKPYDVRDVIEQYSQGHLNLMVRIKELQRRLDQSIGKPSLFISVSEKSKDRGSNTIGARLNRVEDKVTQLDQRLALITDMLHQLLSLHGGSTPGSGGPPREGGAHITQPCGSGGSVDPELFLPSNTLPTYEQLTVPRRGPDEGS

Test [3] has as its target Potassium voltage-gated channel subfamily KQT member 2 (Rattus norvegicus) (UniProt O88943). Kind of test: rat KCNQ2 channel potentiation, selectivity assay for KCNQ1 potentiator project, KCNQ2-CHO-K1 cells (AID 493009).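 Also: assay conditions were tuned for KCNQ1 rather than KCNQ2 modulators; signal is max minus min fluorescence divided by baseline after thallium stimulus.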 As to conditions: FluxOR thallium flux fluorescence, at 10 µM; hits give high values, scaled: buffer 0, activator control 100.
Test [4] concerns the target Potassium voltage-gated channel subfamily KQT member 1 (Homo sapiens) (UniProt P51787). The test is described as follows: KCNQ1 channel current potentiators, confirmation, orthogonal assay for KCNQ1 potentiator project, IonWorks patch clamp, KCNQ1-CHO cells (AID 493184;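 active = current rise at least 3 SD above the untreated control mean in each of two repeat wells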). Particulars: automated patch clamp current, at 10 µM; hits give high values. The essentials: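 assay system = KCNQ1-expressing CHO cells | medium = external bath solution at pH 7.4 | probe or stimulus = 2,000 ms depolarization, -90 to +40 mV | compound dosing = 10 µM final, single point | measured by = automated voltage clamp, amphotericin B perforated patch | measure = percent current increase versus pre-compound level | replication = duplicates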
Background: Patch clamp records ionic current or voltage across a cell membrane.

Active and inactive are the calls of the source.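 The calls were made as follows, unless noted: active = mean duplicate potentiation above the buffer control mean plus 5 SD of buffer wells; inactive = the rest.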

Potassium voltage-gated channel subfamily KQT member 2 (Rattus norvegicus), sequence (O88943 whole entry, looked up): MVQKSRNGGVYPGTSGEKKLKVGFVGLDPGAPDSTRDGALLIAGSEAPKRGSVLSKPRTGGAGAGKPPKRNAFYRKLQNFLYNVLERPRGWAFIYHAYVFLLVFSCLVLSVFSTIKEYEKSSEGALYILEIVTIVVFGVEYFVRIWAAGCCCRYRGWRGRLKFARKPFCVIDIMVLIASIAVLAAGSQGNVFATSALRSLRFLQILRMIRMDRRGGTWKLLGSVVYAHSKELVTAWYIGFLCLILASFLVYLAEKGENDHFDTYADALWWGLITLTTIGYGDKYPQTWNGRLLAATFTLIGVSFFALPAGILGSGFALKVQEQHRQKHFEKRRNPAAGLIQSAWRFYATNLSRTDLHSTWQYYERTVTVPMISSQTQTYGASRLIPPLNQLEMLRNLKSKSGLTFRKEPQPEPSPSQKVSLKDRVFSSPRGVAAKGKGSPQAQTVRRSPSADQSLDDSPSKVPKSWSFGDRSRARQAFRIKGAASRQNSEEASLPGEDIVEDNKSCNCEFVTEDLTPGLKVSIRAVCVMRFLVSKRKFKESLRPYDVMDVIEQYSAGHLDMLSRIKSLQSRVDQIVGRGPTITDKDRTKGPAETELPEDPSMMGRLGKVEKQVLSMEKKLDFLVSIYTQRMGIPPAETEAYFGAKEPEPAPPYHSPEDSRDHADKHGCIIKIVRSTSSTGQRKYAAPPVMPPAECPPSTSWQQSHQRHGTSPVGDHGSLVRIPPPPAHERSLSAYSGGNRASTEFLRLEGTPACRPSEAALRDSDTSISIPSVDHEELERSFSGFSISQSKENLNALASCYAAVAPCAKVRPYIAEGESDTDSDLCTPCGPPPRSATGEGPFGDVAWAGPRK

Consider `Cc1nc(-c2nc(-c3c(C(=O)NNC(=O)c4ccc(Cl)cc4)noc3C)cs2)cs1`, for which, in test [1], the activation was 140% (active). Moreover, the potentiation is 54.5% (active) in test [2] and 184% (active) in test [3]. For the same compound, the outcome in test [4] was inactive.

Regarding `CC(C)CSc1n[nH]c(=S)s1`, the result in test [1], in test [2] and in test [4] was inactive. For the same compound, the potentiation in test [3] was 145% (active).

Take `O=c1c2ccc(Cl)cc2nc(-c2cccc(C(F)(F)F)c2)n1O`: in test [1], the activation was 722% (active). Moreover, the potentiation in test [2] is 230% (active); in test [3], 756% (active). The outcome in test [4] was inactive.

For `Cc1ccc(-n2c(=S)[nH]c3c(oc4ccccc43)c2=O)cc1C`, the activation in test [1] was 160% (active). Moreover, the potentiation in test [2] was 23.5% (active); in test [3], 150% (active). In addition, in test [4], the result was inactive.

As for `CCc1ccc2[nH]c(O)c(N=Nc3nc(-c4ccccc4)cs3)c2c1`, the activation in test [1] was 186% (active). Also, the results for the potentiation in test [2] and in test [3] were 178% (active) and 282% (active), respectively. Moreover, in test [4], the result was inactive.

As for `Cc1ccc2nc(C)cc(N/N=C/c3cccnc3)c2c1`, the outcome in test [1], in test [2], in test [3] and in test [4] was inactive.

For the compound `CC(C)(C)NC(=O)CN(C(=O)CNC(=O)c1cccs1)c1ccc2c(c1)OCCO2`, the outcome in test [1], in test [2], in test [3] and in test [4] was inactive.

Regarding `CC(=O)N1N=C(N)SC12CCCC2`, the outcome in test [1], in test [2], in test [3] and in test [4] was inactive.

On to `CC(OC(=O)CC1Sc2ccccc2NC1=O)C(=O)NC1CCCC1` (stereo not given), for which the outcome in test [1], in test [2], in test [3] and in test [4] was inactive.

`CC1(C)Cc2c(sc(/N=C/N3CCCCCC3)c2C#N)C(C)(C)N1`: the outcome in test [1], in test [2], in test [3] and in test [4] was inactive.

As to `C=CCn1c(O)c(N=NC(=S)Nc2cccc(C)c2)c2ccccc21`, the activation in test [1] is 225% (active). Further, the potentiation in test [2] is 77% (active); in test [3] it was 286% (active). In addition, the result in test [4] was inactive.

With `OC(c1cc(C(F)(F)F)nc2c(Cl)cc(Cl)cc12)C1CCCCN1` (stereo not given), the outcome in test [1], in test [2], in test [3] and in test [4] was inactive.

`CCOC(=O)C1CCN(C(=O)COc2cc(C)c(Br)c(C)c2)CC1`: the result in test [1], in test [2], in test [3] and in test [4] was inactive.

With `Cc1cc(S(=O)(=O)N2CCOCC2)ccc1OCC(=O)NCc1ccccn1`, the result in test [1], in test [2], in test [3] and in test [4] was inactive.

For the compound `CCOC(=O)c1sc2ncnc(NCC(c3cccs3)N(C)C)c2c1C` (stereo not given), in test [1], the activation was 255% (active). Also, the potentiation was 87% (active) in test [2] and 263% (active) in test [3]. Moreover, the result in test [4] was inactive.

In the case of `COc1cc(/C=C2\C(=O)N(C)C(=S)N2C)ccc1O`, the outcome in test [1], in test [2], in test [3] and in test [4] was inactive.

For the compound `S=c1nc(C2CCCCC2)n(-c2ccccc2)[nH]1`, the activation in test [1] is 356% (active). For the same compound, the potentiation in test [2] is 117% (active); in test [3], 362% (active). Further, the result in test [4] was inactive.

On to `CCc1ccc(NC(=O)C(=O)NNC(=O)c2ccc(OC)cc2)cc1`, for which the activation in test [1] is 326% (active). Besides, the potentiation in test [2] was 149% (active); in test [3] it was 367% (active). For the same compound, the outcome in test [4] was inactive.

On to `C=CCN(CC=C)C(=S)NC(=O)c1ccc(OC)c(Br)c1`, for which the activation in test [1] is 506% (active). Further, the potentiation is 199% (active) in test [2] and 474% (active) in test [3]. The result in test [4] was inactive.

As to `COc1ccccc1C(=O)NC(=S)NNC(=O)c1sc2ccccc2c1Cl`, the activation in test [1] was 358% (active). The results for the potentiation in test [2] and in test [3] were 187% (active) and 361% (active), respectively. The result in test [4] was inactive.

For `CNC(C)C#Cc1ccc2sc3cccc(OC)c3c(=O)c2c1` (stereo not given), the result in test [1], in test [2], in test [3] and in test [4] was inactive.

On to `CCC1(c2ccc(Cl)cc2)NC(=S)N(c2ccc(C)c(C)c2)N1` (stereo not given), for which the activation in test [1] is 706% (active). Moreover, the potentiation in test [2] was 188% (active); in test [3] it was 550% (active). Moreover, in test [4], the outcome was inactive.

`CCN(C(=O)COC(=O)c1ccccc1Nc1cccc(C)c1C)C1CCS(=O)(=O)C1` (stereo not given): the result in test [1], in test [2], in test [3] and in test [4] was inactive.

For `Clc1ccc(-c2csc(N3CCc4ccccc4C3)n2)cc1`, the result in test [1], in test [2], in test [3] and in test [4] was inactive.

In the case of `CCNC(=S)Nc1nc2c(cc1C(=O)OCC)CCCC2`, in test [1], the activation was 140% (active). The potentiation in test [2] was 35% (active); in test [3] it was 177% (active). Moreover, the result in test [4] was inactive.

Regarding `CCOC(=O)c1sc(NN=C(C(=O)OC)C(=O)OC)c(C(=O)OCC)c1C`, in test [1], the activation was 185% (active). Besides, the figures for the potentiation in test [2] and in test [3] were 74.5% (active) and 208% (active), respectively. Moreover, the result in test [4] was inactive.

For the compound `Cc1cccc(S(=O)(=O)Nc2cccc3c2C(=O)c2ccccc2-3)c1`, the result in test [1] and in test [4] was inactive. In addition, the potentiation in test [2] was 43.5% (active); in test [3], 152% (active).

Turning to `Cc1cc(C(=O)N/N=C/C=C/c2ccc3c(c2)OCO3)n[nH]1`, the outcome in test [1], in test [2], in test [3] and in test [4] was inactive.

For `CCOc1ccc(-n2cc(-c3ccccc3)c3c(=S)nc[nH]c32)cc1`, the activation in test [1] was 337% (active). Also, the potentiation in test [2] was 192% (active); in test [3] it was 389% (active). The outcome in test [4] was inactive.

Turning to `CCN1C(=O)/C(=C\C(=O)c2cccs2)c2cc(Br)ccc21`, the result in test [1], in test [2], in test [3] and in test [4] was inactive.
